Test results from article PMC5050072 (Clinical cancer research : an official journal of the …, 2016).

Legend:
GSC-like CD133+ cells = test: Organotypic tumor explants: FACS analysis of CD133+ cells; type: cell-based, human; details: RO4929097 alone; n=5
glioblastoma explants [1] = test: Organotypic tumor explants: CellTiter Glo Luminescent Assay; type: cell-based, human; details: triple combination RT+temozolomide+RO4929097; n=5
Notch pathway components = type: in vivo, human; details: enhancing tissue compared to areas of intact BBB, after 7 days
Method in brief: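 After 7 days of daily test compound (last dose 2–3 h pre-resection), tumor was sampled separately from contrast-enhancing and non-enhancing regions, defined by intraoperative MRI. Notch pathway transcripts were quantified by real-time PCR, normalized to 18S (n=6). Mean±SEM; unpaired Student's t-tests.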

[2] = test system: tumor blood perfusion and vascular permeability; test: DCE-perfusion MRI before and after 7 days of RO4929097; type: in vivo, human; details: after 7 days of RO4929097
Method in brief: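 Dynamic contrast-enhanced perfusion MRI in glioma patients before and after 7 days of daily test compound given before resection. Read-outs were relative fractional plasma volume (Vp) for blood perfusion and volume transfer coefficient between plasma and extravascular extracellular space (K^trans) for vascular permeability. Values given as mean±SEM; significance by unpaired Student's t-test.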

[3] = test system: Notch intracellular domain (NICD); test: NICD immunohistochemistry of tumor cells in matched glioblastoma tissue; type: in vivo, human; details: after presurgical 7-day treatment; before 21.9 ± 5.4 %; n=6
Method in brief: (§1)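 Tumor sections taken before and after 7 days of daily test compound were immunostained; the last dose was given 2–3 h before resection. NICD used an anti-NICD antibody. At least 1,000 cells counted per marker, with morphometry by image analysis. Ki-67 values were also grouped by patient survival (n=7). Mean±SEM; unpaired Student's t-tests.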

[4] = test system: NICD-expressing vascular structures; test: NICD/CD31 immunohistochemistry of tumor blood vessels; type: in vivo, human
[5] = type: in vivo, human
[6] = test system: Notch gene targets, angiogenesis and mesenchymal genes; test: RNA-Ampliseq gene expression profiling of matched and recurrent tumors; type: in vivo, human
Method in brief: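 RNA sequencing on FFPE tumor tissue. Samples were matched archival pre-treatment tissue and tissue resected after the initial 7 days of daily test compound. A further set was recurrent tumors resected at repeat surgery from patients kept on the test compound (with temozolomide) until the day of surgery (n=7).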

[7] = test system: tumor cells proliferation (Ki-67); test: Ki-67 immunohistochemistry of matched pre- and post-treatment tumor tissue; type: in vivo, human
Method in brief: as §1

glioblastoma explants [8] = test: Organotypic tumor explants: Ki-67 immunofluorescent staining; type: cell-based, human; details: RO4929097 1 µM, 10 days in vitro; n=4
Method in brief: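 Fresh tumor tissue from patients resected on study was grown as 3-D organotypic explants. Established explants were treated with the test compound alone. Proliferation was read by Ki-67 immunofluorescent staining and counting of Ki-67+ nuclei before and after treatment (n=4). Mean±SEM; unpaired Student's t-test.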

Hes1 = details: cited from earlier work
[9] = Plasma pharmacokinetics of RO4929097; type: in vivo, human; details: 10, 15, 20 mg, with temozolomide 75mg/m2
Method in brief: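 Daily test compound at 10, 15 or 20 mg, combined with temozolomide 75 mg/m² and 150 mg/m². Plasma levels measured by HPLC-MS/MS. […] Reported as mean ±SD.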

[10] = Phase I 3+3 dose escalation of RO4929097 with RT and temozolomide: toxicity; type: in vivo, human
[11] = after RO4929097, survival cut-off 14 months
[12] = second surgery after prolonged course (mean 181 days)

CC(C)(C(=O)NCC(F)(F)C(F)(F)F)C(=O)N[C@@H]1C(=O)Nc2ccccc2-c2ccccc21 [RO4929097]
proportion of CD133+ cells in explants (GSC-like CD133+ cells): significant decrease | decrease in tumor cell viability compared to control untreated explants (glioblastoma explants [1]): ~60% | Hes1 mRNA levels (Notch pathway components): remained unchanged | mRNA of Notch receptors (Notch 2, 3 and 4) (Notch pathway components): significant upregulation | mRNA of downstream effector Hes5 (Notch pathway components): suppression | mRNA of DLL1, DLL3 and Jag2 ligands (Notch pathway components; n=6): significant downregulation | mean K^trans after treatment ([2]; baseline 0.05± 0.01): 0.03 ± 0.01 min⁻¹ | mean Vp ratio after drug exposure ([2]; baseline 9.34± 2.4, p<0.05, 8 patients): 3.92± 0.9 | NICD-positive tumor cells after treatment [3]: 5.1 ± 1.3% | microvascular density ([4]; Pre vs Post vs PostPP): no significant change | NICD expression on vascular structures, better survival group [4, 11]: 22.5 ± 5.0% | NICD expression on vascular structures, poor survival group [4, 11]: 43.8 ± 9.0% | NICD-expressing vascular structures (Post) ([4]; at 7 days of RO4929097, Pre 67.6 ± 5.2 %, percent of total blood vessels): 30.0 ± 9.0% | NICD-expressing vascular structures (PostPP) ([4]; at recurrence after prolonged treatment, Pre 67.6 ± 5.2 %): 24.2 ± 5.2% | tumor drug level, enhancing tissue ([5]; after 7 days of RO4929097, at surgery, disrupted BBB, mean ± SEM): 0.73 ± 0.13 µM | tumor drug level, non-enhancing tissue ([5]; after 7 days of RO4929097, at surgery, intact BBB, mean ± SEM): 0.33 ± 0.04 µM | drug level in non-enhancing tumor tissue, specimen M09 ([5]; repeat surgery, prolonged RO4929097 use, single specimen): ~ 1.3 µM | tumor drug concentration, enhancing areas [5, 12]: 0.77 ± 0.19 µM | tumor drug concentration, non-enhancing areas [5, 12]: 0.71 ± 0.24 µM | average tissue drug level, favorable survival group ([5]; tumor tissue, survival cut-off 14 months): 0.15 ± 0.03 µM | average tissue drug level, poor survival group ([5]; tumor tissue, survival cut-off 14 months, p=0.36 vs favorable): 0.19 ± 0.05 µM | mesenchymal-associated genes C/EBPB and STAT3 ([6]; after presurgical 7-day RO4929097 treatment phase): downregulated | expression of primary Notch gene targets Hes5, Hey1 and Hey2 ([6]; mostly recurrence group with prolonged therapy, not statistically significant): trend towards downregulation | angiogenesis markers PECAM (CD31), angiopoetins and VEGFA ([6]; recurrent tumors under prolonged RO4929097 therapy): upregulation | Ki-67, poor survival group ([7]; after 7 days of RO4929097, baseline 15.0 ± 2.3 %): 20.4 ± 2.2% | Ki-67, favorable survival subgroup ([7]; after 7 days of RO4929097, baseline 37.3 ± 10.7 %): 8.5 ± 3.2% | Ki-67 proliferation marker after treatment ([7]; after 7 days of RO treatment, before 27.7 ± 7.3 %, n=7): 13.6 ± 3.1% | proliferation (Ki-67 quantification) in explants (glioblastoma explants [8]): significant decrease in proliferation | concentration from which target genes (e.g. Hes1) are reduced dose-dependently (Hes1): ≥ 0.1 µM | mean Cmax and AUC24 for the initial dose [9]: increased as the dose was escalated | QTc prolongation [10]: no significant QTc prolongation | treatment-related deaths [10]: no treatment-related deaths | recommended phase 2 dose (RP2D) ([10]; daily): 20 mg
